# Results pooled from the literature.
# Each line is one published result; the experiments were not run side by side.
# Cell line: NCI-H1299
# Read-out: cell growth or viability
Compound,method,time,IC50
C/C(=N\O)c1ccc(-c2ccc(O)c(Cl)c2)c(Cl)c1O,MTT,48 h,45.8 µM
OCc1cn(Cc2ccc(Cl)cc2)c2ccccc12,SRB,72 h,≥ 13 µM
CC(C)C[C@H](NC(=O)[C@H](Cc1ccccc1)NC(=O)c1cnccn1)B(O)O,ATP luminescence,,0.0099 µM
C/C(=N\O)c1ccc(-c2ccc(O)c(C)c2)c(Cl)c1O,MTT,48 h,30.3 µM
OCc1cn(Cc2cccc(Cl)c2)c2ccccc12,SRB,72 h,≥ 13 µM
COc1ccccc1/C=C/CNCC(O)COc1cccc2ncccc12 (centres unmarked),CCK-8,72 h,36.6 µM
COc1cc2c(Nc3ccc(NC(=O)c4ccccc4)cc3)ncnc2cc1OCCCN1CCOCC1,MTS,48 h,1.1 µM
COc1ccccc1/C=C/CNCC(O)COc1ccc2ncccc2c1 (centres unmarked),CCK-8,72 h,> 100 µM
COc1cc(Nc2nccc(-c3cnn4nc(OC)ccc34)n2)cc(C(F)(F)F)c1,ATP luminescence,,0.26 µM
COc1ccccc1/C=C/CNCC(O)COc1cccc2c1[nH]c1ccccc12 (centres unmarked),CCK-8,72 h,16.3 µM
O=c1[nH]cc(S(=O)(=O)Nc2cccc(-c3nnc(-c4cccc(Cl)c4)o3)c2)c(=O)[nH]1,MTT,24 h,27.6 µM
